Data on 5 compounds can be found in ChEMBL document CHEMBL3865824, “New (E)-1-alkyl-1H-benzo[d]imidazol-2-yl)methylene)indolin-2-ones: Synthesis, in vitro cytotoxicity evaluation and apoptosis inducing studies” (Eur J Med Chem, 2016).

Structures are written as SMILES.

Data set [1] is described as follows: Cytotoxicity against human BT549 cells assessed as growth inhibition at 50 uM after 48 hrs by MTT assay relative to control. The format is functional. To be noted: BT-549, 48 h, read-out: GI. The method, boiled down:
(§1)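 Cells grown in DMEM or MEM with 10% FBS at 37 °C, 5% CO2. Seeded at 1×10^4 cells/well, incubated 48 h, then exposed to compound for 48 h with vehicle control. MTT (5 mg/mL stock) added for 4 h; formazan dissolved in DMSO, absorbance read at 570 nm. Preliminary screen at 50 µM. Compounds giving >50% inhibition were tested for dose-response curves; IC50 derived by linear regression of % inhibition versus concentration. Mean of three independent experiments in triplicate.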

Data set [2] can be described thus: Cytotoxicity against human A549 cells assessed as growth inhibition at 50 uM after 48 hrs by MTT assay relative to control. The format is functional. The settings on record: A549, 48 h, read-out: GI. The method, boiled down: as §1
Data set [3] is described as follows: Cytotoxicity against human MCF7 cells assessed as reduction in cell viability after 48 hrs by MTT assay. To be noted: MCF7, 48 h. The format is functional, cell-based. The method, boiled down:
as §1

The nature of data set [4]: Cytotoxicity against human A549 cells assessed as reduction in cell viability after 48 hrs by MTT assay. Format: functional, cell-based. To be noted: A549, 48 h. The method, boiled down:
as §1

Data set [5] can be described thus: Cytotoxicity against HGC cells assessed as reduction in cell viability after 48 hrs by MTT assay. Format: functional, cell-based. To be noted: Homo sapiens. The method, boiled down:
as §1

A short description of data set [6]: Cytotoxicity against human MDA-MB-231 cells assessed as reduction in cell viability after 48 hrs by MTT assay. The format is functional, cell-based. The settings on record: MDA-MB-231, 48 h. The method, boiled down: as §1
Data set [7] is described as follows: Cytotoxicity against human BT549 cells assessed as reduction in cell viability after 48 hrs by MTT assay. The format is functional, cell-based. To be noted: BT-549, 48 h. Put shortly: as §1
Data set [8] can be described thus: Cytotoxicity against human MCF10A cells assessed as reduction in cell viability after 48 hrs by MTT assay. Format: toxicity, cell-based, MCF-10A. The method, boiled down: as §1
The nature of data set [9]: Cytotoxicity against human DU145 cells assessed as reduction in cell viability after 48 hrs by MTT assay. Format: functional, cell-based. The settings on record: DU-145, 48 h. The method, boiled down: as §1
The nature of data set [10]: Cytotoxicity against HGC cells assessed as growth inhibition at 50 uM after 48 hrs by MTT assay relative to control. Format: functional. The settings on record: Homo sapiens, read-out: GI. The method, boiled down: as §1
Data set [11] can be described thus: Cytotoxicity against […] cells assessed as reduction in cell viability after 48 hrs by MTT assay. Format: functional, cell-based. The settings on record: 4T1, 48 h. Put shortly: as §1
Data set [12] is described as follows: Cytotoxicity against […] cells assessed as growth inhibition at 50 uM after 48 hrs by MTT assay relative to control. The settings on record: Mus musculus, 4T1, 48 h; read-out: GI. Format: functional. The method, boiled down:
as §1

Data set [13] in a line: Cytotoxicity against human MDA-MB-231 cells assessed as growth inhibition at 50 uM after 48 hrs by MTT assay relative to control. Format: functional. To be noted: MDA-MB-231, 48 h, read-out: GI. Put shortly:
as §1

Data set [14] is described as follows: Cytotoxicity against human DU145 cells assessed as growth inhibition at 50 uM after 48 hrs by MTT assay relative to control. The format is functional. To be noted: DU-145, 48 h, read-out: GI. The method, boiled down: as §1
Data set [15] in a line: Cytotoxicity against human PC3 cells assessed as growth inhibition at 50 uM after 48 hrs by MTT assay relative to control. The format is functional. To be noted: PC-3, 48 h, read-out: GI. The method, boiled down:
as §1

Data set [16] is described as follows: Cytotoxicity against human MCF7 cells assessed as growth inhibition at 50 uM after 48 hrs by MTT assay relative to control. Format: functional. The settings on record: MCF7, 48 h, read-out: GI. The method, boiled down:
as §1

Data set [17] is described as follows: Cytotoxicity against human PC3 cells assessed as reduction in cell viability after 48 hrs by MTT assay. The format is functional, cell-based. To be noted: PC-3, 48 h. The method, boiled down:
as §1

The nature of data set [18]: Selectivity ratio of IC50 for human MCF10A cells to IC50 for human MDA-MB-231 cells. Format: ADME, cell-based, MCF-10A. The settings on record: MCF10A cells versus MDA-MB-231 cells, read-out: Ratio IC50.
A short description of data set [19]: Selectivity ratio of IC50 for human MCF10A cells to IC50 for […] cells. The format is ADME, cell-based, MCF-10A. The settings on record: MCF10A cells versus 4TI cells, read-out: Ratio IC50.
The nature of data set [20]: Selectivity ratio of IC50 for human MCF10A cells to IC50 for human PC3 cells. The settings on record: MCF10A cells versus PC3 cells, read-out: Ratio IC50. Format: ADME, cell-based, MCF-10A.
The nature of data set [21]: Selectivity ratio of IC50 for human MCF10A cells to IC50 for human DU145 cells. To be noted: MCF10A cells versus DU145 cells, read-out: Ratio IC50. Format: ADME, cell-based, MCF-10A.
The nature of data set [22]: Selectivity ratio of IC50 for human MCF10A cells to IC50 for human MCF7 cells. The format is ADME, cell-based, MCF-10A. The settings on record: MCF10A cells versus MCF7 cells, read-out: Ratio IC50.
Data set [23] can be described thus: Selectivity ratio of IC50 for human MCF10A cells to IC50 for human BT549 cells. Format: ADME, cell-based, MCF-10A. The settings on record: MCF10A cells versus BT549 cells, read-out: Ratio IC50.
Data set [24] in a line: Selectivity ratio of IC50 for human MCF10A cells to IC50 for HGC cells. Format: ADME, cell-based, MCF-10A. To be noted: MCF10A cells versus HGC cells, read-out: Ratio IC50.
Data set [25] in a line: Selectivity ratio of IC50 for human MCF10A cells to IC50 for human A549 cells. Format: ADME, cell-based. The settings on record: MCF10A cells versus A549 cells, read-out: Ratio IC50.
Data set [26] can be described thus: Cell cycle arrest in human MDA-MB-231 cells assessed as accumulation at G0/G1 phase at 4 uM after 24 hrs by propidium iodide staining based FACS analysis (reference value: 50.4 %). Format: functional. The method, boiled down: (§2)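 MDA-MB-231 at 1×10^6 cells/well treated with 1, 2 or 4 µM for 24 h, with a DMSO control. Cells harvested by trypsin, washed with PBS and fixed in 70% ethanol for 30 min at 4 °C. Stained 15 min at room temperature in the dark with PI buffer containing Triton X and DNase-free RNase A. Analysed by flow cytometry; G0/G1, S and G2/M fractions quantified.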

Data set [27] is described as follows: Cell cycle arrest in human MDA-MB-231 cells assessed as accumulation at G2/M phase at 4 uM after 24 hrs by propidium iodide staining based FACS analysis (reference value: 26 %). Format: functional. Put shortly: as §2
A short description of data set [28]: Cell cycle arrest in human MDA-MB-231 cells assessed as accumulation at S phase at 4 uM after 24 hrs by propidium iodide staining based FACS analysis (reference value: 24.6 %). Format: functional. Put shortly: as §2

As for `CC(C)n1c(/C=C2/C(=O)Nc3ccc(F)cc32)nc2ccccc21`, the inhibition of growth at 50 µM in data set [1], in [2], in data set [10], in data set [12], in [13] and in data set [14] was greater than 50% in each case. The inhibition of growth at 50 µM in [15] and in [16] was greater than 50% each time. For the same compound, the IC50 in data set [3] turned out to be 29 µM; in data set [4], 28.4 µM; in data set [5] it was 28 µM; in data set [6] it was 22.7 µM; in [7], 26.7 µM; in [9] it was 24.5 µM. The IC50 stood at 25.8 µM in data set [11] and 20.8 µM in data set [17]. Further, in data set [8], the half-maximal inhibitory concentration (IC50) at 48 h is greater than 100 µM.
As for `Cc1ccc2c(c1)/C(=C\c1nc3ccccc3n1C(C)C)C(=O)N2`, the inhibition of growth at 50 µM in data set [1], in data set [2], in [10], in data set [12], in data set [13] and in [14] was greater than 50% throughout. Further, the inhibition of growth at 50 µM in [15] and in [16] was greater than 50% throughout. Besides, the IC50 in [3] came out at 16.3 µM; in data set [4] it was 23 µM; in data set [5], 14.6 µM; in [6], 7.23 µM; in data set [7] it was 23.7 µM; in data set [9], 13.3 µM. Further, the IC50 in data set [11] came to 9.36 µM; in data set [17], 14 µM. The IC50 at 48 h in data set [8] turned out to be 99.7 µM. Besides, the selectivity ratio in data set [18] worked out at 14; in [19], 10.6.
Take `CC(C)n1c(/C=C2/C(=O)Nc3ccc(Cl)cc32)nc2ccccc21`: the selectivity ratio in [20], in [21], in data set [18], in data set [19], in data set [22] and in data set [23] was 2 to 3 in each case. Also, the selectivity ratio in data set [24] and in data set [25] was 2 to 3 in each case. Besides, the inhibition of growth at 50 µM in data set [1], in [2], in [10], in [12], in [13] and in data set [14] was greater than 50% each time. Moreover, the inhibition of growth at 50 µM in data set [15] and in data set [16] was greater than 50% throughout. For the same compound, the IC50 in data set [3] was 24 µM; in [4], 35.2 µM; in [5], 32.8 µM; in data set [6], 25.1 µM; in data set [7], 35.1 µM; in [9], 36.4 µM. Moreover, the IC50 worked out at 35.7 µM in data set [11] and 38.1 µM in data set [17]. In data set [8], the IC50 at 48 h stood at 68.8 µM.
Regarding `CCN(CC)CCNC(=O)c1c(C)[nH]c(/C=C2\C(=O)Nc3ccc(F)cc32)c1C` [SUNITINIB], the IC50 worked out at 23.8 µM in data set [3]; 14.4 µM in [4]; 7.44 µM in data set [6]; 15.5 µM in data set [7]; 16.4 µM in [9]. Also, the Activity in [26] is 67.6%; in data set [27], 13.9%; in data set [28], 18.3%.
Regarding `CCn1c(/C=C2/C(=O)Nc3ccc(C)cc32)nc2ccccc21`, the inhibition of growth at 50 µM in [1] is less than 50%; in data set [2] it was less than 50%; in data set [10] it was less than 50%; in data set [12], greater than 50%; in data set [13], greater than 50%; in [14] it was greater than 50%. Also, the results for the inhibition of growth at 50 µM in data set [15] and in data set [16] were greater than 50% and less than 50%, respectively. For the same compound, the IC50 in [3] was greater than 50 µM; in data set [4], greater than 50 µM; in data set [5] it was greater than 50 µM; in data set [6] it was 40.6 µM; in [7], greater than 50 µM; in [9] it was 39.3 µM. Moreover, the IC50 in data set [11] stood at 39.4 µM; in data set [17], 38.6 µM.
